Experimental data collected from several papers.
Each line is one published result; the experiments were not run side by side.
Target: Serine/threonine-protein kinase MARK2 (MARK2, Homo sapiens, UniProt Q7KZI7)

O=C(NCC1CCOCC1)c1n[nH]cc1NC(=O)c1c(F)cccc1F
remaining binding (binding, competition with immobilised ligand; 1 µM): 71%

COc1cnc(Nc2cccc(S(N)(=O)=O)c2)nc1N1CCN(c2ccccc2)CC1
remaining binding (binding, competition with immobilised ligand; 1 µM): 88%

CN(c1nccc(-c2cnn3ncccc23)n1)C1CC1
remaining binding (binding; 1 µM): 100%

O=C(O)[C@@H]1[C@@H](Cn2nnc3ccccc3c2=O)CC[C@H]1C(=O)c1ccc(OCCC2CCOCC2)cc1
remaining binding (cell-free assay, competition with immobilised ligand; 1 µM): 100%

O=C(c1ccc(Nc2ncc(Cl)c(-c3cc4ccccc4s3)n2)cc1)N1CCC(N2CCCC2)CC1
remaining binding (binding, competition with immobilised ligand; 1 µM): 80%

CN(CCCC(F)(F)F)c1nccc(-c2cnn3ncccc23)n1
remaining binding (binding; 1 µM): 100%

COc1ncc2cc3ccccc3nc2c1C#N
remaining binding (cell-free assay, competition with immobilised ligand; 5 µM): 97%

FC(F)(F)Oc1cccc(-c2cnc3ccc(-c4ccncc4)nn23)c1
remaining binding (cell-free assay, competition with immobilised ligand; 5 µM): 64%

C[C@H](c1ccc(F)cc1)N(Cc1cccc(C(=O)O)c1)C(=O)c1cnc2ccccc2c1
remaining binding (cell-free assay, competition with immobilised ligand; 1 µM): 80%

CN(C)c1ncc(F)c(-c2cnn3ncccc23)n1
remaining binding (binding; 1 µM): 72%

O=C(c1ccc(Nc2ncc(Cl)c(-c3ccc(Cl)s3)n2)cc1)N1CCC(N2CCCC2)CC1
remaining binding (binding, competition with immobilised ligand; 1 µM): 69%

CC1CCCN1c1nccc(-c2cnn3ncccc23)n1 (stereo not shown)
remaining binding (binding; 1 µM): 70%

O=C(NCCCN1CCOCC1)c1ccc(Nc2nccc(-c3cc4ccccc4s3)n2)cc1
remaining binding (binding, competition with immobilised ligand; 1 µM): 81%

Nc1ncc2c(n1)-c1c([nH]c3ccc(C#CC4CC4)cc13)CCCC2
remaining binding (binding, competition with immobilised ligand; 1 µM): 94%

CCc1ccccc1C(=O)Nc1n[nH]c2c(C)c(F)c(C3C(C#N)=C(C)N(C)C(C)=C3C#N)cc12
remaining binding (cell-free assay, competition with immobilised ligand; 1 µM): 40%

F[C@@H]1CCN(c2nccc(-c3cnn4ncccc34)n2)C1
remaining binding (binding; 1 µM): 100%

COc1cccc(CNC(=O)c2nc3scc(COCc4ccc(C(=O)O)cc4)c3c(=O)[nH]2)c1
remaining binding (cell-free assay, competition with immobilised ligand; 1 µM): 100%

CNC(=O)[C@@H]1CC[C@@H](n2c(-c3ccc4cnccc4c3)nc3ccc(C(=O)NCc4cccc(C(N)=O)c4)cc32)C1
remaining binding (binding, competition with immobilised ligand; 1 µM): 100%

C[C@H]1CCN(c2nccc(-c3cnn4ncccc34)n2)C1
remaining binding (binding; 1 µM): 100%

COc1ccc2cc(OCC3(C(=O)O)CN(C(=O)c4ccc(F)cc4)C3)ccc2c1
remaining binding (cell-free assay, competition with immobilised ligand; 1 µM): 91%

N[C@@H]1CCN(c2nccc(-c3cnn4ncccc34)n2)C1
remaining binding (binding; 1 µM): 100%

O=C(NCCCC1CCCCC1)c1ccc(CNC(=O)c2cnn(-c3ccccc3)c2C(F)(F)F)cc1
remaining binding (cell-free assay, competition with immobilised ligand; 0.1 µM): 100%
